Screens: PubChem, several laboratories
This is a sample that favours compounds with a hit; in the whole collection about 2.7% have one here.
CSN inh – blocks human CSN-mediated cullin deneddylation; Q92905; Purified CSN, SCF-Nedd8-OG deneddylation, fluorescence polarization; inhibition, % at 12.5 µM; 0.38% of 360,000 active;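 active means pattern-corrected inhibition above about 35%, with an unprinted fluorescence ratio check between 0.5 and 1.5, limit read from the data, passing the limit was not always enough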;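 further: 0% = enzyme with substrate and 100% = substrate without enzyme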
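Schedule: reaction 90 min, room temperature / Assay system: HEK293T-derived human Csn5 enzyme / Input: Csn5 at 0.24 nM final / Measure: inhibition of Csn5 cleavage, % / Control set: substrate-only high control, full reaction low control / Technique: fluorescence polarization of the substrate / Buffer or medium: Tris/NaCl/DTT buffer, pH 7.5 / Reagent: SCFSkp2-Nedd8OG substrate at 10 nM final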
Rpn11 inh – inhibitors of human proteasome Rpn11. O00487. human 26S proteasome, Ub4-pepOG fluorescence polarization; 20S core pre-blocked with epoxomicin. inhibition, % at 20 µM. 0.59% of 360,000 active. AID 588493;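 active means inhibition at 20 µM, scaled to each plate's controls, above about 33%, limit read from the data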
Target sequence (O00487 whole entry, looked up): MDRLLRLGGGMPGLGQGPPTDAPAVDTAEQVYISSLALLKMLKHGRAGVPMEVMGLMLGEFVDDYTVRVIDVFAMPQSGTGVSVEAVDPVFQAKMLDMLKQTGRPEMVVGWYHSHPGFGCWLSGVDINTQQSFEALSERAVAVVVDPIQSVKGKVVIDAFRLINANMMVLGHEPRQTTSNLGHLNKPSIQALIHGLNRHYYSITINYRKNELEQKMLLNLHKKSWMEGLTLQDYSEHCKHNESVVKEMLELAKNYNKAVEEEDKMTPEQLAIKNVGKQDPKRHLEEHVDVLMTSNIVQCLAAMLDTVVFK
PP1 inh – blocks human PP1-alpha phosphatase, a PP5 counter-screen; P62136; purified PP1alpha, OMFP fluorescence; inhibition, % at 6.7 µM; 0.9% of 320,000 active; AID 2235;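 active means inhibition above the mean inhibition of all tested compounds plus 3 SD, computed separately for each screening campaign, cut at about 15% in these data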
NadD inh – inhibitors of Staphylococcus aureus NadD; purified NadD enzyme, colorimetric absorbance read-out; inhibition, % at 20 µM; 0.78% of 360,000 active; in the data active means inhibition above about 26%
TPT1 inh – inhibitors of Candida albicans tRNA 2'-phosphotransferase TPT1. recombinant caTPT1, FP RNA substrate dephosphorylation. AID 1962. inhibition, % at 5 µM. 0.81% of 300,000 active;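 active means inhibition above the mean of all tested compounds plus 3 SD, set per screening campaign, cut at about 24% in these data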;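 further: plate controls were DMSO alone for no effect and ferristatin control at 100 nM for full effect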
HNF4A DNA FP – change in binding of human HNF4 alpha to DNA; HNF4a-FITC DNA binding, fluorescence polarization, 1 h; activity change, % at 10 µM; 0.3% of 360,000 active; in the data active means activity change above about 30%, passing the limit was not always enough
Starred values were filed as active, the others as inactive; . = not tested or not shown.

SMILES	CSN inh	Rpn11 inh	PP1 inh	NadD inh	TPT1 inh	HNF4A DNA FP
Cc1nc2c(C(=O)NCCc3ccccc3Cl)c[nH]n2c(=O)c1Cl	3	4	17*	23	-3	-2
O=C(O)CCCn1cc(NC(=O)c2sc3ccccc3c2Cl)cn1	1	-2	-1	-2	-4	3
Cc1ccc(S(=O)(=O)/N=C2\C=C(Nc3cccc(C(=O)O)c3)C(=O)c3ccccc32)c(C)c1	13	2	6	7	-3	1
O=C(N/N=C/c1ccc2c(c1)OCO2)c1cc(-c2ccco2)nc2ccccc12	43*	-10	.	24	.	-13
C[C@H]1CN([C@@H](C)CO)C(=O)CCCn2nncc2CO[C@H]1CN(C)C(=O)Nc1cccc2ccccc12	0	-7	.	-6	.	2
COc1ccc([N+](=O)[O-])cc1NC(=S)NC(C)=O	8	-1	-3	1	-2	-4
C#CCOCCOCCOCCNc1nc(N2CCN(C(=O)CCCCCCCCCCNC(=O)[C@H](CO)n3cc(CCCSC)nn3)CC2)nc(N2CCN(C(=O)CCCCCCCCCCNC(=O)[C@@H]([C@H](C)O)n3cc(C)nn3)CC2)n1	.	.	31*	.	-4	.
O=C(NC1CC1)c1cccc2c1C(=O)c1ccc(N3CCC(N4CCCCC4)CC3)cc1S2(=O)=O	43*	.	.	2	.	45
COc1ccc(-c2nn(-c3ccccc3)cc2/C=C2/SC(=S)N(CCC(=O)O)C2=O)cc1	17	17	3	25	8	-3
NC(=O)c1ccc(NC(=O)c2cnc3ccccc3n2)cc1	0	-4	-5	-2	-1	0
O=[N+]([O-])c1cccc(COc2cccc(CO)c2)c1	1	-1	.	-4	.	0
COc1ccc(NC(=O)CSc2nc3n[nH]c(C)c3c(=N)n2-c2ccc(Cl)c(C)c2)cc1OC	36*	4	-4	0	1	-2
CC(C)NC(=O)c1csc(COCCO)n1	1	-3	.	-5	.	2
O=C1c2cc(CO)cc(O)c2C(=O)c2c(O[C@@H]3OC(CO)[C@@H](O)[C@@H](O)[C@@H]3O)cccc21 (some centres undefined)	-2	1	2	-2	-1	0
C#CCOCCOCCOCCNc1nc(N2CCN(C(=O)[C@H]([C@@H](C)CC)n3cc(CCCN=C(N)N)nn3)CC2)nc(N2CCN(C(=O)[C@H](C)n3cc(CCCN=C(N)N)nn3)CC2)n1	.	.	8	.	-2	.
Cc1noc(C)c1NC(=O)N(C)C[C@@H]1Oc2ccc(NS(=O)(=O)c3c(C)noc3C)cc2C(=O)N([C@H](C)CO)C[C@H]1C	1	2	.	-2	.	-5
CCCCCC[n+]1ccccc1/C=C/c1ccc(N(C)C)cc1	100	.	.	-1	.	121*
CCOc1ccccc1/C=N/NC(=O)c1cccc(S(=O)(=O)N(CC)CC)c1	-1	-2	1	-2	-1	-7
O=C(CP(=O)(c1ccccc1)c1ccccc1)N/N=C/c1cc(Br)cc(Br)c1O	-5	2	8	44*	-1	-1
CCOC(=O)N1CCN(C(=O)c2ccc3c(c2)N=C(C)c2cc(Cl)ccc2S3)CC1	0	10	9	5	1	0
CCN(CC)CCC(O)(c1ccc2c(c1)OCO2)c1cc(OC)c(OC)c(OC)c1 (centres undefined)	4	-2	.	0	.	8
Cn1c2ccccc2c2cc(/C=N/NC(=O)c3ccc(O)cc3O)ccc21	4	5	-4	40*	-3	4
Nc1nc(COC(=O)CCC(=O)c2ccccc2)nc(Nc2ccccc2)n1	106*	7	.	14	.	30
CCN(C(=S)Nc1ccc(C(C)=O)cc1)C1CCCCC1	48*	10	0	0	1	1
O=C(O)CCCCCN1C(=O)/C(=C\c2cn(-c3ccccc3)nc2-c2cccs2)SC1=S	10	36	1	32*	2	-10
O=C1Nc2cc(C(=O)NCCCN3CCCC3)ccc2S/C1=C/c1cccc(Cl)c1	6	-23	.	-1	.	0
CCCCNC(=O)Cc1ccc(C)cc1	-5	-3	0	1	2	4
O=C(O)c1nc(-c2ccccc2)n(-c2ccccc2)n1	-5	6	7	-2	-3	0
CC(C)c1ccc(S(=O)(=O)/N=C2/C=C(Sc3ncn[nH]3)C(=O)c3ccccc32)cc1	24	32	4	83*	0	-6
NC(=S)n1[nH]c(-c2ccc([N+](=O)[O-])cc2)c(N=Nc2cccc([N+](=O)[O-])c2)c1=O	8	12	.	77*	.	-53
